# In ChEMBL document CHEMBL1152423, “Development of N-[11C]methylamino 4-hydroxy-2(1H)-quinolone derivatives as PET radioligands for the glycine-binding site of NMDA receptors” (Bioorg Med Chem, 2009):
# pKi: −log10 of the molar value. Active and inactive are the calls of the source. The calls are words filed in the database; no cut-off is given here.
# Tests used:
# Glutamate NMDA receptor [1] = assay: Binding affinity to glycine binding site of NMDA receptor in rat brain; assay type: tissue-based
# Cerebellum [2] = assay: Biodistribution in ddY mouse cerebellum assessed per gram of tissue at 7.4 MBq, iv after 1 min by gamma counting; assay type: ADME, organism-based; conditions: in vivo
# Outline: (§1)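 ddY mice (35–45 g) received about 7.4 MBq of [11C]radioligand in 0.2 ml into the tail vein and were decapitated at 1 or 30 min. Blood, cerebrum and cerebellum were gamma-counted with decay correction and expressed as % injected dose/g; tissue/blood ratios were derived. n=3 or 5.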
# [3] = Metabolic stability in ddY mouse blood at 7.4 MBq, iv after 30 mins by radio-TLC analysis; assay type: ADME, organism-based; conditions: 40 MBq, in the assay text read “40 MBq” for “7.4 MBq”, read-out: Activity
# [4] = Biodistribution in ddY mouse cerebrum assessed per gram of tissue at 7.4 MBq, iv after 30 mins by gamma counting; assay type: ADME, organism-based; conditions: in vivo, 0.5 h; outline: as §1
# Blood [5] = assay: Biodistribution in ddY mouse blood assessed per gram of tissue at 40 MBq, iv after 30 mins by gamma counting in presence of 5-ethyl-7-chloro-4-hydroxy-3-(3-[11C]methylaminophenyl)-2(1H)-quinolone; assay type: ADME, organism-based; conditions: in vivo, 0.5 h
# Outline: (§2)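 Blocking study: [11C]radioligand was mixed with unlabeled ligand (2 mg/kg) and injected iv into ddY mice. Animals were killed at 30 min; blood, cerebrum and cerebellum were gamma-counted and expressed as % dose/g and tissue/blood ratios. Comparison with controls used the Mann–Whitney U-test.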
# [6] = Ratio of drug level in cerebrum to blood of ddY mouse at 40 MBq, iv after 30 mins in presence of 5-ethyl-7-chloro-4-hydroxy-3-(3-[11C]methylaminophenyl)-2(1H)-quinolone; assay type: ADME, organism-based; conditions: in vivo, 0.5 h, in the assay text read “7.4 MBq” for “40 MBq”; outline: as §2
# [7] = Plasma protein binding in rat at 0.67 to 0.89 […] after 30 mins by ultrafiltration; assay type: ADME, cell-free; conditions: read-out: PPB (converted)
# Outline: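 Rat serum was diluted 10-fold in 66 mM phosphate buffer (pH 7.4) containing [11C]radioligand (0.67–0.89 MBq) and incubated 30 min at 30 °C. It was then ultrafiltered by centrifugation at 2000 rpm for 15 min. Radioactivity in whole plasma and in filtrate was counted to give % bound (mean, n=3).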
# [8] = Metabolic stability in ddY mouse brain at 7.4 MBq, iv after 30 mins by radio-TLC analysis; assay type: ADME, organism-based; conditions: 40 MBq, in the assay text read “40 MBq” for “7.4 MBq”, read-out: Activity
# Outline: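 Mice received [11C]radioligand (40 MBq) iv and were killed at 30 min. Whole brain was homogenized in ice-cold MeOH and centrifuged at 10,000 rpm for 1 min at 4 °C. Extracts were analysed by radio-TLC using CHCl3/CH3CN 3:1, CHCl3/MeOH 9:1, or CH3CN as mobile phase; intact parent fraction was recorded.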
# [9] = Biodistribution in ddY mouse cerebrum assessed per gram of tissue at 40 MBq, iv after 30 mins by gamma counting in presence of 5-ethyl-7-chloro-4-hydroxy-3-(3-[11C]methylaminophenyl)-2(1H)-quinolone; assay type: ADME, organism-based; conditions: in vivo, 0.5 h, in the assay text read “7.4 MBq” for “40 MBq”; outline: as §2
# [10] = Ratio of drug level in cerebellum to blood of ddY mouse at 7.4 MBq, iv after 30 mins; assay type: ADME, organism-based; outline: as §1
# Cerebellum [11] = assay: Biodistribution in ddY mouse cerebellum assessed per gram of tissue at 7.4 MBq, iv after 30 mins by gamma counting; assay type: ADME, organism-based; conditions: in vivo, 0.5 h; outline: as §1
# Cerebellum [12] = assay: Biodistribution in ddY mouse cerebellum assessed per gram of tissue at 40 MBq, iv after 30 mins by gamma counting in presence of 5-ethyl-7-chloro-4-hydroxy-3-(3-[11C]methylaminophenyl)-2(1H)-quinolone; assay type: ADME, organism-based; conditions: in vivo, 0.5 h, in the assay text read “7.4 MBq” for “40 MBq”; outline: as §2
# Blood [13] = assay: Biodistribution in ddY mouse blood assessed per gram of tissue at 7.4 MBq, iv after 30 mins by gamma counting; assay type: ADME, organism-based; conditions: in vivo, 0.5 h; outline: as §1
# Blood [14] = assay: Biodistribution in ddY mouse blood assessed per gram of tissue at 7.4 MBq, iv after 1 min by gamma counting; assay type: ADME, organism-based; conditions: in vivo; outline: as §1
# [15] = Ratio of drug level in cerebellum to blood of ddY mouse at 7.4 MBq, iv after 1 min; assay type: ADME, organism-based; outline: as §1
# [16] = Biodistribution in ddY mouse cerebrum assessed per gram of tissue at 7.4 MBq, iv after 1 min by gamma counting; assay type: ADME, organism-based; conditions: in vivo; outline: as §1
# [17] = Ratio of drug level in cerebellum to blood of ddY mouse at 40 MBq, iv after 30 mins in presence of 5-ethyl-7-chloro-4-hydroxy-3-(3-[11C]methylaminophenyl)-2(1H)-quinolone; assay type: ADME, organism-based; conditions: in vivo, 0.5 h, in the assay text read “7.4 MBq” for “40 MBq”; outline: as §2
# [18] = Ratio of drug level in cerebrum to blood of ddY mouse at 7.4 MBq, iv after 1 min; assay type: ADME, organism-based; outline: as §1
# [19] = Ratio of drug level in cerebrum to blood of ddY mouse at 7.4 MBq, iv after 30 mins; assay type: ADME, organism-based; outline: as §1
# [20] = Biodistribution in mouse cerebrum assessed per gram of tissue at 7.4 MBq, iv after 1 min by gamma counting; assay type: ADME, organism-based; conditions: in vivo
# [21] = Ratio of drug level in cerebrum to blood of mouse at 7.4 MBq, iv after 1 min; assay type: ADME, organism-based
# Outline: (§3)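 ddY mice (35–45 g) received ca. 7.4 MBq ¹¹C-labelled ligand (0.2 ml) by tail-vein injection and were decapitated at 1 min. Cerebrum and cerebellum were dissected, and radioactivity was gamma-counted with decay correction and expressed as % injected dose per gram tissue. The value is the tissue-to-blood ratio of % dose/g.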
# [22] = Ratio of drug level in cerebellum to blood of mouse at 7.4 MBq, iv after 1 min; assay type: ADME, organism-based; outline: as §3
# Cerebellum [23] = assay: Biodistribution in mouse cerebellum assessed per gram of tissue at 7.4 MBq, iv after 1 min by gamma counting; assay type: ADME, organism-based; conditions: in vivo
# Blood [24] = assay: Biodistribution in mouse blood assessed per gram of tissue at 7.4 MBq, iv after 1 min by gamma counting; assay type: ADME, organism-based; conditions: in vivo
# Glutamate NMDA receptor [25] = assay: Displacement of [3H]MDL-105519 from glycine binding site of NMDA receptor in rat cortical membrane by liquid scintillation counting; assay type: cell membranes
# Outline: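 Washed rat cortical membranes in 50 mM Tris–HCl (pH 8.0) were incubated 45 min at 4 °C with [3H]MDL-105,519 (2 nM) plus buffer or displacer. Nonspecific binding was defined with excess unlabeled glycine. Samples were filtered on GF/B, washed three times with ice-cold buffer, and counted by liquid scintillation. Ki came from three determinations, each in triplicate.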
# [26] = target: T1, Glutamate NMDA receptor (Rattus norvegicus) (UniProt P35439+Q00959+Q00960+Q00961+Q62645+Q8VHN2+Q9R1M7); assay: Binding affinity to glycine binding site of NMDA receptor in hippocampus of rat brain by autoradiography; assay type: tissue-based; conditions: tested as the 11C-labelled form
# Outline: (§4)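 Rat brain sagittal sections were preincubated 30 min at 25 °C in 50 mM Tris–HCl (pH 7.4), then incubated 30 min at 25 °C with the [11C]radioligand (1.59–2.13 nM). Sections were rinsed twice for 3 min in cold buffer, dipped in cold water, dried, and exposed to imaging plates for 60 min. Nonspecific binding was taken with the corresponding unlabeled ligand; specific binding is given per region.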
# [27] = target: T1, Glutamate NMDA receptor (Rattus norvegicus); assay: Binding affinity to glycine binding site of NMDA receptor in hippocampus of rat brain by autoradiography in presence of glycine-site antagonist L-703717; assay type: tissue-based; conditions: tested as the 11C-labelled form
# Outline: (§5)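 Hippocampal binding on rat brain slices: 30 min at 25 °C in 50 mM Tris–HCl (pH 7.4) with [11C]radioligand (1.59–2.13 nM), with or without a glycine-site drug (agonists at 1 mM). Slices were rinsed, dried and exposed to imaging plates for 60 min. PSL with drug was divided by PSL without drug to give % total binding, averaged over at least triplicate sections from three animals.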
# [28] = target: T1, Glutamate NMDA receptor (Rattus norvegicus); assay: Binding affinity to glycine binding site of NMDA receptor in hippocampus of rat brain by autoradiography in presence of glycine; assay type: tissue-based; conditions: tested as the 11C-labelled form; outline: as §5
# [29] = target: T1, Glutamate NMDA receptor (Rattus norvegicus); assay: Binding affinity to glycine binding site of NMDA receptor in cerebral cortex of rat brain by autoradiography; assay type: tissue-based; conditions: tested as the 11C-labelled form; outline: as §4
# [30] = target: T1, Glutamate NMDA receptor (Rattus norvegicus); assay: Binding affinity to glycine binding site of NMDA receptor in hippocampus of rat brain by autoradiography in presence of glycine-site agonist D-serine; assay type: tissue-based; conditions: tested as the 11C-labelled form; outline: as §5
# [31] = target: T1, Glutamate NMDA receptor (Rattus norvegicus); assay: Binding affinity to glycine binding site of NMDA receptor in cerebellum of rat brain by autoradiography; assay type: tissue-based; conditions: tested as the 11C-labelled form; outline: as §4
# [32] = target: T1, Glutamate NMDA receptor (Rattus norvegicus); assay: Binding affinity to glycine binding site of NMDA receptor in thalamus of rat brain by autoradiography; assay type: tissue-based; conditions: tested as the 11C-labelled form; outline: as §4
# [33] = target: T1, Glutamate NMDA receptor (Rattus norvegicus); assay: Binding affinity to glycine binding site of NMDA receptor in hippocampus of rat brain by autoradiography in presence of glycine-site antagonist methoxy-MDL-104653; assay type: tissue-based; conditions: tested as the 11C-labelled form; outline: as §5
# [34] = target: T1, Glutamate NMDA receptor (Rattus norvegicus); assay: Binding affinity to glycine binding site of NMDA receptor in striatum of rat brain by autoradiography; assay type: tissue-based; conditions: tested as the 11C-labelled form; outline: as §4
# [35] = target: T1, Glutamate NMDA receptor (Rattus norvegicus); assay: Binding affinity to glycine binding site of NMDA receptor in hippocampus of rat brain by autoradiography in presence of glycine-site antagonist MDL-105519; assay type: tissue-based; conditions: tested as the 11C-labelled form; outline: as §5
smiles,measurement,setting,value
COc1cccc(-c2c(O)c3c(I)cc(Cl)cc3[nH]c2=O)c1,pKi,Glutamate NMDA receptor [1],7.99
CCc1cc(Cl)cc2[nH]c(=O)c(-c3cccc(N[11CH3])c3)c(O)c12,Drug uptake,Cerebellum [2],0.87 %ID
same,remaining at 0.5 h,[3],93%
same,Drug uptake,[4],0.38 %ID/g
same,Drug uptake,Blood [5],7.77 %ID
same,Ratio,[6],0.044
same,fraction unbound at 0.5 h,[7],0.29
same,remaining at 0.5 h,[8],70%
same,Drug uptake,[9],0.34 %ID
same,Kp at 0.5 h,[10],0.058
same,Drug uptake,Cerebellum [11],0.53 %ID/g
same,Drug uptake,Cerebellum [12],0.34 %ID
same,Drug uptake,Blood [13],9.08 %ID/g
same,Drug uptake,Blood [14],20.91 %ID
same,Kp at 1 min,[15],0.042
same,Drug uptake,[16],0.47 %ID
same,Ratio,[17],0.044
same,Kp at 1 min,[18],0.022
same,Kp at 0.5 h,[19],0.042
[11CH3]Oc1ccc(Cc2cccc(-c3c(O)c4ccc(Cl)cc4[nH]c3=O)c2)cc1,Drug uptake,[4],0.2 %ID/g
same,Kp at 0.5 h,[10],0.068
same,Drug uptake,Cerebellum [11],0.24 %ID/g
same,Drug uptake,Blood [13],3.46 %ID/g
same,Drug uptake,[20],0.32 %ID
same,Kp at 1 min,[21],0.038
same,Kp at 0.5 h,[19],0.051
same,Kp at 1 min,[22],0.043
same,Drug uptake,Cerebellum [23],0.36 %ID
same,Drug uptake,Blood [24],8.37 %ID
CN(C)c1ccc(Cc2cccc(-c3c(O)c4ccc(Cl)cc4[nH]c3=O)c2)cc1,pKi,Glutamate NMDA receptor [25],7.65
COc1cccc(-c2c(O)c3c(N)cc(Cl)cc3[nH]c2=O)c1,pKi,Glutamate NMDA receptor [25],6.92
COc1ccc(Nc2cccc(-c3c(O)c4ccc(Cl)cc4[nH]c3=O)c2)cc1,pKi,Glutamate NMDA receptor [25],7.63
CCc1cc(Cl)cc2[nH]c(=O)c(-c3cccc(NC)c3)c(O)c12,Activity,[26],89%
same,Activity,[27],64%
same,Activity,[28],59%
same,Activity,[29],Active
same,Activity,[30],59%
same,Activity,[31],75%
same,Activity,[32],Active
same,Activity,[33],64%
same,pKi,Glutamate NMDA receptor [25],7.93
same,Activity,[34],Active
same,Activity,[35],64%
CNc1cc(Cl)cc2[nH]c(=O)c(-c3cccc(OC)c3)c(O)c12,pKi,Glutamate NMDA receptor [25],6.15
